Experimental data pooled from the literature.
Each line is one published result; the experiments were not run side by side.
Target: Myosin light chain kinase (MYLK3, Homo sapiens, UniProt Q32MK0)
Residues used in one study (Q32MK0 1-819): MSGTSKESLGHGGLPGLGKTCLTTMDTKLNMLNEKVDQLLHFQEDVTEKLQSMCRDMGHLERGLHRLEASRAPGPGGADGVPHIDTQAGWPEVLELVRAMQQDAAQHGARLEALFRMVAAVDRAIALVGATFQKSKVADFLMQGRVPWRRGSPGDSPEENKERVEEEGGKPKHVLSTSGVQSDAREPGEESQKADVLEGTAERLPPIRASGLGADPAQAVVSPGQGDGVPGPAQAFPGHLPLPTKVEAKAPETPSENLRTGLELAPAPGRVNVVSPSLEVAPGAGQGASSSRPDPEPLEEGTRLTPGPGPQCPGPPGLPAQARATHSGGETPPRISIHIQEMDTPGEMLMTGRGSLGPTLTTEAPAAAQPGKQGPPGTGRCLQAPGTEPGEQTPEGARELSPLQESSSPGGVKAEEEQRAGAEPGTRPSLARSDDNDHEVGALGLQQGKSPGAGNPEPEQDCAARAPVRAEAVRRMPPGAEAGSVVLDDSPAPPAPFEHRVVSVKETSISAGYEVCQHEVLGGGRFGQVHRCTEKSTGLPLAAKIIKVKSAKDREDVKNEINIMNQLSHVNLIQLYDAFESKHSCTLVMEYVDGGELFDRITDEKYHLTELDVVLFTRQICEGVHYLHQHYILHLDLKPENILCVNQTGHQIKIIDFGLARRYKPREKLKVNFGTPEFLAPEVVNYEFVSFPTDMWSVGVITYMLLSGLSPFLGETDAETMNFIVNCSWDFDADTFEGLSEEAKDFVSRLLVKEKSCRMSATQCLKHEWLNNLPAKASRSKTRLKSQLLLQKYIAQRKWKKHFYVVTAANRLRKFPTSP

Compound | test | setting | remaining binding [%]
C[C@@H]1CCN(c2nccc(-c3cnn4ncccc34)n2)C1 | binding | 1 µM | 91
COc1cnc(Nc2cccc(S(N)(=O)=O)c2)nc1N1CCN(c2ccccc2)CC1 | binding, competition with immobilised ligand | 1 µM | 97
CS(=O)(=O)NCC[C@H](NC(=O)c1cncc2c1cnn2-c1ccc(F)cc1)c1ccnc(S(C)(=O)=O)c1 | cell-free assay, competition with immobilised ligand | 1 µM | 100
O=C(c1ccc(Nc2ncc(Cl)c(-c3cc4ccccc4s3)n2)cc1)N1CCC(N2CCCC2)CC1 | binding, competition with immobilised ligand | 1 µM | 2
c1cncc(-c2cccc(Nc3nccc(NC4CCCCC4)n3)c2)c1 | binding, competition with immobilised ligand | 10 µM | 100
O=C(NCC1CCOCC1)c1n[nH]cc1NC(=O)c1c(F)cccc1F | binding, competition with immobilised ligand | 1 µM | 100
CN(c1nccc(-c2cnn3ncccc23)n1)C1CC1 | binding | 1 µM | 100
CCN1CCN(Cc2ccc(C(=O)Nc3ccc(C)c(Oc4ccc5c(c4)CC(=O)N5)c3)cc2C(F)(F)F)CC1 | binding, competition with immobilised ligand | 1 µM | 100
O=C(NCCCN1CCOCC1)c1ccc(Nc2nccc(-c3cc4ccccc4s3)n2)cc1 | binding, competition with immobilised ligand | 1 µM | 3.6
c1cnn2ncc(-c3ccnc(N4CCC45COC5)n3)c2c1 | binding | 1 µM | 100
Cc1cnc(Nc2ccc(C(=O)N3CCC(N4CCCC4)CC3)cc2)nc1-c1cc2ccccc2s1 | binding, competition with immobilised ligand | 1 µM | 5.1
COc1ccc2c(c1)O[C@H](c1ccc(OC)c(OC)c1)C[C@@H]2NC(=O)C1(c2ccc3c(c2)OC(F)(F)O3)CC1 | cell-free assay, competition with immobilised ligand | 1 µM | 95
COc1ncc2cc3ccccc3nc2c1C#N | cell-free assay, competition with immobilised ligand | 5 µM | 96
NS(=O)(=O)c1cc(NC(=O)Cc2ccccc2)ccc1Oc1cccc(Cl)c1 | cell-free assay, competition with immobilised ligand | 1 µM | 89
C=CC(=O)N1CCC(C(=O)NCC(=O)N2CCN(c3nc(-c4cnc(N)nc4C(F)F)nc(N4CCOCC4)n3)CC2)CC1 | binding, competition with immobilised ligand | 1 µM | 92
N#CC1(c2ccccn2)CCN(Cc2cc(C(=O)N3CCCC3)c(=O)n3ccccc23)CC1 | cell-free assay, competition with immobilised ligand | 1 µM | 76
CN(C)c1nccc(-c2cnn3ncccc23)n1 | binding | 1 µM | 100
C[C@@H]1CN(c2cc(-c3nn(C)c4ccc(OC5(C)CC5)cc34)ncn2)C[C@H](C)O1 | cell-free assay, competition with immobilised ligand | 1 µM | 97
N[C@H]1CCN(c2nccc(-c3cnn4ncccc34)n2)C1 | binding | 1 µM | 88
Nc1c(C(=O)NCc2ccc(C(=O)NCCCC3CCCCC3)cc2)cnn1-c1ccccc1 | cell-free assay, competition with immobilised ligand | 0.1 µM | 100
CC1CCCN1c1nccc(-c2cnn3ncccc23)n1 (stereo not drawn) | binding | 1 µM | 100
